Assay results gathered from unrelated publications.
Compare with care: the assays were run in different laboratories.
Target: Serine/threonine-protein kinase BRSK1 (BRSK1, Homo sapiens, UniProt Q8TDC3)
One construct used (Q8TDC3 1-778): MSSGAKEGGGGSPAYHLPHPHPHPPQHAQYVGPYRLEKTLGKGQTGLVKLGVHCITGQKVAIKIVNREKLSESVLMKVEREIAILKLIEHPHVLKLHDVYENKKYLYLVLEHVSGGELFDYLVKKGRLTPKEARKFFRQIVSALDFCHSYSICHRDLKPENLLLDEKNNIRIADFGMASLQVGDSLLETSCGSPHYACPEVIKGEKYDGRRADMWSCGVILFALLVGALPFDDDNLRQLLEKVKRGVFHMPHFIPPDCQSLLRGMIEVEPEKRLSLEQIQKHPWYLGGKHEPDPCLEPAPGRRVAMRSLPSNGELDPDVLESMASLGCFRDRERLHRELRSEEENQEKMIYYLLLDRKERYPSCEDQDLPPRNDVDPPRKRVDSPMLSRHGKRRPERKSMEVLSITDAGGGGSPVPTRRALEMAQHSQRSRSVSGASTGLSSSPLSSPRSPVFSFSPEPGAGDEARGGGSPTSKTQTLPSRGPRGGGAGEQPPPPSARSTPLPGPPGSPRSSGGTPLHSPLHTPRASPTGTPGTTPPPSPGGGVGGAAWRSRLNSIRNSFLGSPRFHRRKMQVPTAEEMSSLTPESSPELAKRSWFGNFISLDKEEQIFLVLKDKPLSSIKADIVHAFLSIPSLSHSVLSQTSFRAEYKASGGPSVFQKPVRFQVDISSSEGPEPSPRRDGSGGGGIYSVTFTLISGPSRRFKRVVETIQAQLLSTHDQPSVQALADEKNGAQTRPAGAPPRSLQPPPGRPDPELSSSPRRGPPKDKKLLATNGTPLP

With `COc1cc(Cl)c(C(=O)N[C@@H](CN[C@H]2CC[C@@H](N)CC2)Cc2ccc(C#N)cc2)cc1-c1ccc(CN[C@H](C)c2ccc(C)cc2)o1` the remaining activity was 100% (enzyme activity; inhibitor; 1 µM).
For `Cc1ccc(Nc2nccc(N(C)c3ccc4c(C)n(C)nc4c3)n2)cc1S(N)(=O)=O`, the inhibition was 36% (enzyme activity; inhibitor; 10 µM).
For `O=C(Nc1cccnn1)N1CCC(=Cc2cccc(Oc3ccc(C(F)(F)F)cn3)c2)CC1`, the remaining binding was 73% (cell-free assay; competition with immobilised ligand; 1 µM).
`CNC(=O)c1cc(Oc2ccc(NC(=O)Nc3ccc(Cl)c(C(F)(F)F)c3)cc2)ccn1` gave an inhibition of 17% (enzyme activity; inhibitor; 0.3 µM).
With `CCN(CC)c1ccc(C2=NNC(=O)CC2C)cc1[N+](=O)[O-]` (stereo not drawn) the remaining activity was 131% (enzyme activity; inhibitor; 10 µM).
`Cc1nc(Cc2cccc(C(F)(F)F)c2)sc1-c1ccc(C(N)=O)nc1` gave a remaining binding of 100% (cell-free assay; competition with immobilised ligand; 1 µM).
With `Cc1sc(C(=O)NC2COC2)cc1-n1cc(NC(=O)Nc2c(F)cccc2Cl)cn1` the remaining activity was 87.8% (enzyme activity; inhibitor; 10 µM).
With `FC(F)(F)Oc1cccc(-c2cnc3ccc(-c4ccncc4)nn23)c1` the activity vs control was 103% (enzyme activity; inhibitor; radiometric; 1 µM).
For `COc1cc(/C=C/C(=O)CC(=O)/C=C/c2ccc(O)c(OC)c2)ccc1O`, the activity vs control was 92% (enzyme activity; inhibitor; 1 µM).
For `Cn1c(=O)n(-c2ccc(C(C)(C)C#N)cc2)c2c3cc(-c4cnc5ccccc5c4)ccc3ncc21`, the remaining activity was 85% (enzyme activity; inhibitor; 10 µM).
`N#CCCc1ccc2c(c1)-c1[nH]c3ccc([N+](=O)[O-])cc3c1CC(=O)N2` gave a remaining signal of 46.8% (cell-free assay; 0.5 µM).
With `CCCS(=O)(=O)Nc1ccc(F)c(C(=O)c2c[nH]c3ncc(-c4ccc(Cl)cc4)cc23)c1F` the inhibition was less than 10% (enzyme activity; inhibitor; 1 µM).
`CCCCN(CCCC)C(=O)CN1C[C@@H](c2cc(OC)c3c(c2)OCO3)[C@H](C(=O)O)[C@H]1CC(C)(C)CCC` gave a remaining binding of 88.9% (cell-free assay; competition with immobilised ligand; 1 µM).
With `COc1cc2ncnc(Nc3ccc(Oc4ccccc4)cc3C)c2cc1OC` the inhibition was 1% (enzyme activity; inhibitor; 1 µM).
With `Cc1cnc(NC2CCOCC2)nc1-n1cnc(C(=O)NC(CN)c2cc(F)cc(Cl)c2)c1` (stereo not drawn) the remaining activity was 77% (enzyme activity; inhibitor; radiometric; 1 µM).
`CN1CC(Oc2cnc(C#N)cc2-c2ccn3nc(NC(=O)C4CC4)cc3c2)C1` has an inhibition of 6% (enzyme activity; inhibitor; 1 µM).
`O=C1Nc2ccc(Cl)cc2C1=Cc1cc(Cl)c(O)c(Cl)c1` has a remaining signal of 81.3% (cell-free assay; 0.5 µM).
The remaining binding of `NS(=O)(=O)c1cc(NC(=O)Cc2ccccc2)ccc1Oc1cccc(Cl)c1` is reported as 91% (cell-free assay; competition with immobilised ligand; 1 µM).
The activity vs control of `Cc1cc(NC(=O)c2cccc3cc(-c4cccc5[nH]nc(N)c45)ccc23)ccc1F` is reported as 123% (enzyme activity; inhibitor; 0.1 µM).
`O=C(N1CCS(=O)(=O)CC1)N1C[C@H](c2ccc(OC(F)(F)F)cc2)C[C@H](c2nc(C3CC3)no2)C1` has a remaining binding of 100% (cell-free assay; competition with immobilised ligand; 1 µM).
`CNc1cccc2cc(C(=O)Nc3ccc(C(=O)O)cc3)c(=O)[nH]c12` has an inhibition of 2.7% (enzyme activity; inhibitor; 10 µM).
With `CC(=O)N1CCC(c2ccc(C(=O)NC(=N)N)cc2C(F)(F)F)CC1` the remaining binding was 87% (cell-free assay; competition with immobilised ligand; 1 µM).
`CCCOc1ccc(OC)c(F)c1C(=O)c1ccc(C(=O)N[C@@H]2CNC[C@H]2NC(=O)c2ccc3[nH]ncc3c2)cc1` has a remaining activity of 40% (enzyme activity; inhibitor; 10 µM).
The remaining binding of `CC1=C(C#N)C(c2ccc3c(c2)c(NC(=O)c2ccccc2C)nn3C)C(C#N)=C(C)N1` is reported as 100% (cell-free assay; competition with immobilised ligand; 1 µM).
For `CC(C)(C)c1nc(-c2cccc(NS(=O)(=O)c3c(F)cccc3F)c2F)c(-c2ccnc(N)n2)s1`, the remaining activity was 105% (enzyme activity; inhibitor; radiometric; 1 µM).
`CCc1ccccc1C(=O)Nc1n[nH]c2c(C)c(F)c(C3C(C#N)=C(C)N(C)C(C)=C3C#N)cc12` has a remaining binding of 55% (cell-free assay; competition with immobilised ligand; 1 µM).
`CCN(CC)CCNC(=O)c1c(C)[nH]c(/C=C2\C(=O)Nc3ccc(F)cc32)c1C` has an inhibition of 27% (enzyme activity; inhibitor; 0.3 µM).
